# MrgX1 agonist = activates human MrgX1 receptor signaling. MrgX1-HEK293 cells, Fluo-4 calcium fluorescence, agonist mode; stronger effect = higher value. B-score at 10 µM. hit rate 0.44% among 310,000. AID 588627;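 active means calcium response B-score plate-corrected fluorescence ratio at least 3 library SD, with starting fluorescence B-score inside 5 SD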
#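 Material: MrgX1-expressing HEK293 cells / Dosing: compound as first of three additions / Incubation: overnight seeding, then 1 h dark dye loading / Signal: Fluo-4 NW calcium fluorescence / Evaluation: B-scored fluorescence response ratio / Benchmarks: positive and negative control wells on each plate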
# MrgX1 PAM = allosterically activates human MrgX1 receptor signaling | Q96LB2 | MrgX1-HEK293, Fluo-4 calcium flux, FDSS; stronger effect = higher value | B-score at 10 µM | hit rate 0.63% among 310,000;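 active means plate-corrected calcium response at least 3 library SD above typical, normal starting fluorescence, not activating the receptor alone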;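 further: compound read alongside a low EC10 to EC30 dose of BAM8-22 agonist; peak minus trough fluorescence over baseline measured at the second addition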
# RGS4 pot = potentiators or activators of RGS4 | HEK293 M3R/inducible RGS4, carbachol calcium flux Fluo4; stronger effect = lower value | B-score at 10 µM | hit rate 0.92% among 310,000;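 active means B-score of the integrated calcium signal more than 4 SD below the library mean, with starting fluorescence not abnormally high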;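 further: negative B-score means reduced calcium response which marks RGS4 activation or potentiation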
#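 Detection: kinetic calcium fluorescence imaging with Fluo4-AM dye, 2 µM / Material: HEK293 cells with stable M3R and inducible RGS4 / Schedule: recording 10 s baseline at 1 Hz, 100 s post-agonist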
# RGS4 inh = inhibitors of human RGS4; hit rate 0.45% among 310,000; P49798; B-score at 10 µM; HEK293 M3R/RGS4 inducible, Fluo-4 calcium flux; stronger effect = higher value; triggered by carbachol at its EC20;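 active means B-score, a plate-corrected calcium signal, over three deviations above library mean, with baseline fluorescence within five deviations of library mean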;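 further: RGS4 expression induced by doxycycline in cells with stable M3 receptor; B-score is computed from the integrated fluorescence ratio over baseline after carbachol; higher B-score means a larger calcium signal and so more RGS4 inhibition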
# Target sequence (P49798 whole entry, looked up): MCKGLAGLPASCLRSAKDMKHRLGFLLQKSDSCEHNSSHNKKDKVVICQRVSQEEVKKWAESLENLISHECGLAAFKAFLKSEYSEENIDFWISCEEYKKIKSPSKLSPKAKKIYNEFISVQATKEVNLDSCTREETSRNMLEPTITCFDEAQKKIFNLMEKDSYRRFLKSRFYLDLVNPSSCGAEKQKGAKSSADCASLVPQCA
# MrgX1 antag = antagonists of human MrgX1 receptor; Q96LB2; MRGX1-HEK293 calcium flux, Fluo-4, BAM8-22 antagonism; stronger effect = lower value; B-score at 10 µM; hit rate 1.3% among 310,000; AID 588676;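 active means calcium-response B-score plate-corrected more than 3 library SD below zero, starting fluorescence within 5 deviations, no agonist response on first addition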;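 further: peak minus trough fluorescence over baseline after final BAM8-22 challenge near maximal dose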
# MrgX1 allo conf = confirmation of human MrgX1 receptor positive allosteric modulators. shares compounds with MrgX1 PAM. MrgX1-HEK293, Fluo-4 calcium fluorescence, FDSS. activation (ratio percentage), % at 10 µM. hit rate 13% among 1,200. AID 602413;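 active means ratio at least 3 SD above the weak peptide control, stable starting fluorescence, no direct agonism earlier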;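 further: compound followed by low BAM8-22 agonist challenge near EC20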
# HEK293 Ca flux = MrgX1 antagonist counter-screen hit in parental HEK293 cells; shares compounds with MrgX1 antag; Fluo-4 calcium fluorescence, FDSS; fluorescence ratio F(max-min)/F0 at 10 µM; hit rate 2% among 4,000;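 active means duplicate-averaged calcium fluorescence ratio at least three times the standard deviation of buffer wells, a nonspecific response in parental cells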
# HEK293 Ca counter = counter-screen for MrgX1 allosteric activators: effect in parental HEK293 cells; parental HEK293 calcium flux, Fluo-4 fluorescence ratio; stronger effect = higher value; fluorescence ratio F(max-min)/F0 at 10 µM; hit rate 0.4% among 4,000; shares compounds with MrgX1 antag;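 active means calcium fluorescence ratio, averaged over duplicates, at least 3 SD of the buffer-well ratio, meaning a nonspecific response in receptor-free cells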;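 further: untransfected parental HEK293 lacking MrgX1 used as counterscreen for MrgX1 allosteric activators; fluorescence change taken during the second addition on a kinetic imager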
# HEK293 Ca cntr2 = counter-screen for MrgX1 activators: effect in parental HEK293 cells. hit rate 8.7% among 4,000. fluorescence ratio F(max-min)/F0 at 10 µM. shares compounds with MrgX1 antag. Fluo-4 calcium fluorescence (FDSS); stronger effect = higher value;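 active means calcium fluorescence ratio at least three times the spread of buffer wells, meaning a non-specific response in parental cells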
# Active calls of the source: *; i = inactive; nt = no result given. Compounds with a hit are over-represented: about 3.5% of the library has one in this group of screens.
SMILES,MrgX1 agonist,MrgX1 PAM,RGS4 pot,RGS4 inh,MrgX1 antag,MrgX1 allo conf,HEK293 Ca flux,HEK293 Ca counter,HEK293 Ca cntr2
N#CC(C#N)=C1C=CC=CN1/C(=C\c1ccco1)C(=O)c1ccccc1,i,i,nt,nt,i,nt,nt,nt,nt
CC(C)n1c(SCC(=O)NC2CCCCC2)nnc1-c1ccco1,i,i,i,i,i,nt,nt,nt,nt
Cc1ccc(-c2csc(NC(=O)c3ccccc3Cl)c2C(=O)O)cc1,i,6.6*,i,i,i,i,i,i,i
CCOC(=O)c1sc(=NC(=O)COc2ccccc2)n(C)c1C,i,11*,i,i,i,i,i,i,i
O=C(NC(=S)Nc1cc(S(=O)(=O)N2CCOCC2)ccc1N1CCOCC1)C1CCCC1,i,7.1*,i,i,i,6.4%*,i,i,i
CCc1cc(C(=O)Nc2cc(S(=O)(=O)N(C)C)ccc2C)sc1C,i,8.4*,i,i,i,i,i,i,i
COC(=O)c1c(C)nc2ccccc2c1C(=O)O,i,i,i,i,i,nt,nt,nt,nt
CC(=O)c1c(-c2ccc(C)cc2)nc2c3ccccc3ccn12,i,6.8*,i,i,i,16%*,i,i,i
C=CCn1cc(C(=O)OCC)c(=O)c2cc(F)c(F)cc21,i,i,i,i,i,nt,nt,nt,nt
O=C1CSC(c2cccc([N+](=O)[O-])c2)N1c1ccc(O)cc1 (stereo not drawn),i,i,i,i,i,nt,nt,nt,nt
CC1CC(C)CN(C(=O)c2cc3cc(Br)cc(Br)c3o2)C1 (stereo not drawn),i,i,i,i,i,nt,nt,nt,nt
O=C(Oc1ccnc2cc(Cl)ccc12)N1CCCCCC1,i,15*,i,i,i,i,i,i,i
CC1Cc2ccccc2N1C(=O)C1CCCN(S(=O)(=O)c2cccc3cccnc23)C1 (stereo not drawn),i,8.9*,nt,nt,i,8.6%*,i,i,i
CC(C)(C)c1ccc(-n2ncc3c2CCCC3NC(=O)CN2CCCC2=O)cc1 (stereo not drawn),i,13*,i,i,i,i,i,i,i
CCn1c(=S)[nH]c2cc(C(=O)OC)ccc2c1=O,i,8.1*,i,i,i,i,i,i,i
Cc1ccc(C(=O)N2CCCC(CCC(=O)N3CCN(c4ccccn4)CC3)C2)cc1C (stereo not drawn),i,7.8*,i,i,i,i,i,i,i
O=Cc1c[nH]c2ccc(S(=O)(=O)N3CCOCC3)cc12,i,i,i,i,i,nt,nt,nt,nt
CC(C)(C)C(=O)COC(=O)c1c2c(nc3ccccc13)CCC2,i,i,i,i,i,nt,nt,nt,nt
O=C(CCl)Nc1cccc(Oc2ccccc2)c1,i,13*,i,i,i,i,i,i,48*
COc1ccccc1OCCNC(=O)c1cccc(S(=O)(=O)N2CC(C)OC(C)C2)c1 (stereo not drawn),i,i,i,i,i,nt,nt,nt,nt
COC(=O)c1c(-c2ccc(OC)cc2)oc2ccc(-c3ccc(OC)nc3)cc12,i,i,i,i,i,nt,nt,nt,nt
Cc1cc(Cl)ccc1OCC(=O)N1C(C)CCCC1C (stereo not drawn),i,12*,i,i,i,i,i,i,i
N=C1/C(=C\c2ccc(OC(=O)c3ccccc3Cl)cc2)C(=O)N=C2SC(N3CCOCC3)=NN12,i,i,i,i,i,nt,nt,nt,nt
CCN(CC(=O)Nc1ccc(NC(C)=O)cc1)C(=O)c1ccccc1CCc1ccccc1,i,i,i,i,i,nt,nt,nt,nt
